ChEMBL document CHEMBL1143845, “In vitro activities of isavuconazole and other antifungal agents against Candida bloodstream isolates” (2007)
Values after ≈ are worked out from the molar mass of the structure shown.

Columns and labels:
Type in all cases: functional
[1] = Antifungal activity against Candida tropicalis bloodstream isolates by broth microdilution method
Summary of the method: (§1)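 CLSI M27-A2 broth microdilution in RPMI 1640 buffered to pH 7.0 with 0.165 M MOPS. Consecutive blood-culture isolates were subcultured at least twice on Sabouraud dextrose agar. Final inoculum was 0.5 × 103 to 2.5 × 10^3 cells/ml against twofold drug dilutions, incubated in air at 35°C for 24–48 h. MIC was read visually as no growth or ≥50% growth reduction versus drug-free control, depending on agent.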

[2] = tested on: Candida parapsilosis; experiment: Antifungal activity against Candida parapsilosis bloodstream isolates by broth microdilution method; conditions: Lodderomyces parapsilosis; summary of the method: as §1
[3] = tested on: Pichia kudriavzevii; experiment: Antifungal activity against Candida krusei bloodstream isolates by broth microdilution method; summary of the method: as §1
[4] = tested on: Candida albicans; experiment: Antifungal activity against Candida albicans bloodstream isolates by broth microdilution method; summary of the method: as §1
[5] = tested on: Nakaseomyces glabratus; experiment: Antifungal activity against Candida glabrata bloodstream isolates by broth microdilution method; summary of the method: as §1
[6] = tested on: Candida; experiment: Antifungal activity against Candida sp. bloodstream isolates by broth microdilution method; summary of the method: as §1

Row | SMILES | MIC50 [1] | MIC90 [1] | MIC50 [2] | MIC90 [2] | MIC50 [3] | MIC90 [3] | MIC50 [4] | MIC90 [4] | MIC50 [5] | MIC90 [5] | MIC50 [6] | MIC90 [6]
1 | C[C@@H]1[C@H](O)[C@@H](C)/C=C/C=C/C=C/C=C/C=C/C=C/C=C/[C@H](O[C@@H]2O[C@H](C)[C@@H](O)[C@H](N)[C@@H]2O)C[C@@H]2O[C@](O)(C[C@@H](O)C[C@@H](O)[C@H](O)CC[C@@H](O)C[C@@H](O)CC(=O)O[C@H]1C)C[C@H](O)[C@H]2C(=O)O (stereo in doubt) [AMPHOTERICIN B] | 0.5 µg/mL (≈ 0.541 µM) | 0.5 µg/mL (≈ 0.541 µM) | 0.25 µg/mL (≈ 0.271 µM) | 0.5 µg/mL (≈ 0.541 µM) | 0.5 µg/mL (≈ 0.541 µM) | 0.5 µg/mL (≈ 0.541 µM) | 0.25 µg/mL (≈ 0.271 µM) | 0.5 µg/mL (≈ 0.541 µM) | 0.5 µg/mL (≈ 0.541 µM) | 0.5 µg/mL (≈ 0.541 µM) | 0.25 µg/mL (≈ 0.271 µM) | 0.5 µg/mL (≈ 0.541 µM)
2 | OC(Cn1cncn1)(Cn1cncn1)c1ccc(F)cc1F [FLUCONAZOLE] | 1 µg/mL (≈ 3.27 µM) | 1 µg/mL (≈ 3.27 µM) | 1 µg/mL (≈ 3.27 µM) | 2 µg/mL (≈ 6.53 µM) | 32 µg/mL (≈ 104 µM) | 64 µg/mL (≈ 209 µM) | 0.5 µg/mL (≈ 1.63 µM) | 1 µg/mL (≈ 3.27 µM) |  |  | 1 µg/mL (≈ 3.27 µM) | 16 µg/mL (≈ 52.2 µM)
3 | Nc1nc(=O)[nH]cc1F [FLUCYTOSINE] | 0.125 µg/mL (≈ 0.968 µM) | 128 µg/mL (≈ 992 µM) | 0.125 µg/mL (≈ 0.968 µM) | 0.125 µg/mL (≈ 0.968 µM) | 16 µg/mL (≈ 124 µM) | 16 µg/mL (≈ 124 µM) | 0.125 µg/mL (≈ 0.968 µM) | 0.25 µg/mL (≈ 1.94 µM) | 0.063 µg/mL (≈ 0.488 µM) | 0.063 µg/mL (≈ 0.488 µM) | 0.063 µg/mL (≈ 0.488 µM) | 2 µg/mL (≈ 15.5 µM)
4 | C[C@@H](c1nc(-c2ccc(C#N)cc2)cs1)[C@](O)(Cn1cncn1)c1cc(F)ccc1F [ISAVUCONAZOLE] | 0.031 µg/mL (≈ 0.0709 µM) | 0.063 µg/mL (≈ 0.144 µM) | 0.016 µg/mL (≈ 0.0366 µM) | 0.031 µg/mL (≈ 0.0709 µM) | 0.5 µg/mL (≈ 1.14 µM) | 0.5 µg/mL (≈ 1.14 µM) | 0.002 µg/mL (≈ 0.00457 µM) | 0.004 µg/mL (≈ 0.00914 µM) | 0.25 µg/mL (≈ 0.571 µM) | 0.5 µg/mL (≈ 1.14 µM) | 0.016 µg/mL (≈ 0.0366 µM) | 0.5 µg/mL (≈ 1.14 µM)
5 | CCC(C)n1ncn(-c2ccc(N3CCN(c4ccc(OCC5COC(Cn6cncn6)(c6ccc(Cl)cc6Cl)O5)cc4)CC3)cc2)c1=O (stereo not given) [ITRACONAZOLE] | 0.031 µg/mL (≈ 0.0439 µM) | 0.031 µg/mL (≈ 0.0439 µM) | 0.016 µg/mL (≈ 0.0227 µM) | 0.063 µg/mL (≈ 0.0893 µM) | 0.5 µg/mL (≈ 0.709 µM) | 0.5 µg/mL (≈ 0.709 µM) | 0.008 µg/mL (≈ 0.0113 µM) | 0.016 µg/mL (≈ 0.0227 µM) | 0.5 µg/mL (≈ 0.709 µM) | 1 µg/mL (≈ 1.42 µM) | 0.016 µg/mL (≈ 0.0227 µM) | 0.25 µg/mL (≈ 0.354 µM)
6 | C[C@@H](c1ncncc1F)[C@](O)(Cn1cncn1)c1ccc(F)cc1F [VORICONAZOLE] | 0.063 µg/mL (≈ 0.18 µM) | 0.125 µg/mL (≈ 0.358 µM) | 0.031 µg/mL (≈ 0.0887 µM) | 0.125 µg/mL (≈ 0.358 µM) | 0.5 µg/mL (≈ 1.43 µM) | 1 µg/mL (≈ 2.86 µM) | 0.016 µg/mL (≈ 0.0458 µM) | 0.031 µg/mL (≈ 0.0887 µM) | 0.5 µg/mL (≈ 1.43 µM) | 2 µg/mL (≈ 5.73 µM) | 0.031 µg/mL (≈ 0.0887 µM) | 0.5 µg/mL (≈ 1.43 µM)
